Measurements published in ChEMBL document CHEMBL1268816, “Discovery of a series of potent, orally active α,α-disubstituted piperidine NK(1) antagonists” (Bioorg Med Chem Lett, 2010).

Legend:
Substance-P receptor = Substance-P receptor (Homo sapiens, UniProt P25103); assay: Displacement of [3H]SAr-Met from human recombinant NK1 receptor expressed in CHO cells; assay type: cell-based
Summary of the method: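 Membranes from CHO cells expressing recombinant human NK1 receptor; radioligand [3H]-Sar-Met substance P used near its experimentally derived Kd. Ki derived by Cheng–Prusoff equation. Binding values are the average of two or three independent determinations.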

[1] = AUC (0 to 6 hrs) in rat at 10 mg/kg, po; assay type: ADME, organism-based; set-up: time < 6 hr, dose 10 mg/kg, route oral; conditions: plasma
Summary of the method: (§1)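 Rat pharmacokinetics after oral dosing at 10 mpk (unless otherwise specified), vehicle 20% HPBCD.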

[2] = Half life in rat at 10 mg/kg, po; assay type: ADME, organism-based; set-up: dose 10 mg/kg, route oral; conditions: in vivo; summary of the method: as §1
[3] = Oral bioavailability in rat at 10 mg/kg; assay type: ADME, organism-based; conditions: in vivo; summary of the method: as §1
Meriones unguiculatus [4] = assay: Inhibition of GR-73632-induced foot tapping in Mongolian gerbil assessed as duration of repetitive hind foot tapping pretreated at 1 mg/kg, icv before GR-73632 challenge measured after 4 hrs; assay type: functional; conditions: oral, in the assay text read “po before” for “icv before”
Summary of the method: (§2)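 Female Mongolian gerbils given NK1 agonist GR73632 (3 pmol) by icv injection. Test antagonists given orally in 0.4% methylcellulose in distilled water at the indicated dose, at various pretreatment times before agonist. After recovery from anesthesia, animals observed 5 min in clear boxes and hind-foot tapping duration timed. Result expressed as % decrease versus vehicle-treated controls.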

Meriones unguiculatus [5] = assay: Inhibition of GR-73632-induced foot tapping in Mongolian gerbil assessed as duration of repetitive hind foot tapping pretreated at 0.1 mg/kg, icv before GR-73632 challenge measured after 4 hrs; assay type: functional; conditions: oral, in the assay text read “po” for “icv”; summary of the method: as §2
Meriones unguiculatus [6] = assay: Inhibition of GR-73632-induced foot tapping in Mongolian gerbil assessed as duration of repetitive hind foot tapping pretreated at 0.3 mg/kg, icv before GR-73632 challenge measured after 4 hrs; assay type: functional; conditions: oral, in the assay text read “po” for “icv”; summary of the method: as §2
[7] = AUC (0 to 6 hrs) in rat at 10 mg/kg, po after 6 hrs; assay type: ADME, organism-based; set-up: time < 6 hr, dose 10 mg/kg, route oral; conditions: plasma; summary of the method: as §1
[8] = AUC (0 to 6 hrs) in rat at 5 mg/kg, po after 24 hrs; assay type: ADME, organism-based; set-up: time < 6 hr, dose 5 mg/kg, route oral; conditions: plasma

Sequence of Substance-P receptor (P25103 whole entry): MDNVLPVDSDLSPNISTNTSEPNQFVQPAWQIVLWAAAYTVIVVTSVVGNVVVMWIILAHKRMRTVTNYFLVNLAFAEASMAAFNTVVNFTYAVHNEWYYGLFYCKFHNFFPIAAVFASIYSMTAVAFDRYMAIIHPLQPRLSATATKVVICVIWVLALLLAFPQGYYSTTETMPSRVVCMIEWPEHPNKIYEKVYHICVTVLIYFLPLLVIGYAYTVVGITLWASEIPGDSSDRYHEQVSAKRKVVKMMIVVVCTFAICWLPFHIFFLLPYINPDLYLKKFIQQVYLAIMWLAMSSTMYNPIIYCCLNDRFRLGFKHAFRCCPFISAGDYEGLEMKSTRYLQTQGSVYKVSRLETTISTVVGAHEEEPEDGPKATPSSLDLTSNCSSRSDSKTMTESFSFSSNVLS

## FC(F)(F)c1cc(COCC2(c3ccccc3)CCCCN2)cc(C(F)(F)F)c1 (configuration not stated)
Substance-P receptor
  Ki: 1 nM

## CC(=O)N[C@H]1CC[C@@](CO[C@H](C)c2cc(C(F)(F)F)cc(C(F)(F)F)c2)(c2ccccc2)NC1
[1]
  AUC(0-t) at 6 h: 10000 ng·h/mL
[2]
  half-life: 192 min
[3]
  bioavailability: 63%
Meriones unguiculatus [4]
  inhibition in vivo at 1 mg/kg: 100%
Substance-P receptor
  Ki: 0.15 nM
Meriones unguiculatus [5]
  inhibition in vivo at 0.1 mg/kg: 83%
Meriones unguiculatus [6]
  inhibition in vivo at 0.3 mg/kg: 99%

## CCC(=O)N[C@H]1CC[C@@](CO[C@H](C)c2cc(C(F)(F)F)cc(C(F)(F)F)c2)(c2ccccc2)NC1
[1]
  AUC(0-t) at 6 h: 1950 ng·h/mL
Meriones unguiculatus [4]
  inhibition in vivo at 1 mg/kg: 100%
Substance-P receptor
  Ki: 0.29 nM
Meriones unguiculatus [5]
  inhibition in vivo at 0.1 mg/kg: 50%
Meriones unguiculatus [6]
  inhibition in vivo at 0.3 mg/kg: 93%

## C[C@@H](OC[C@@]1(c2ccccc2)CC[C@@H](C(N)=O)CN1)c1cc(C(F)(F)F)cc(C(F)(F)F)c1
[7]
  AUC(0-t) at 6 h: 1690 ng·h/mL
Meriones unguiculatus [4]
  inhibition in vivo at 1 mg/kg: 90%
Substance-P receptor
  Ki: 0.19 nM
Meriones unguiculatus [6]
  inhibition in vivo at 0.3 mg/kg: 75%

## C[C@@H](OC[C@@]1(c2ccccc2)CCCCN1)c1cc(C(F)(F)F)cc(C(F)(F)F)c1
Substance-P receptor
  Ki: 0.3 nM

## C[C@@H](OC[C@@]1(c2ccccc2)CC[C@H](NC(=O)C2CC2)CN1)c1cc(C(F)(F)F)cc(C(F)(F)F)c1
[1]
  AUC(0-t) at 6 h: 5260 ng·h/mL
Meriones unguiculatus [4]
  inhibition in vivo at 1 mg/kg: 100%
Substance-P receptor
  Ki: 0.23 nM
Meriones unguiculatus [6]
  inhibition in vivo at 0.3 mg/kg: 79%

## C[C@@H](OC[C@@]1(c2ccccc2)CC[C@H](NS(C)(=O)=O)CN1)c1cc(C(F)(F)F)cc(C(F)(F)F)c1
[1]
  AUC(0-t) at 6 h: 5940 ng·h/mL
Meriones unguiculatus [4]
  inhibition in vivo at 1 mg/kg: 90%
Substance-P receptor
  Ki: 1.03 nM
Meriones unguiculatus [6]
  inhibition in vivo at 0.3 mg/kg: 25%

## CNC(=O)[C@H]1CC[C@@](CO[C@H](C)c2cc(C(F)(F)F)cc(C(F)(F)F)c2)(c2ccccc2)NC1
Meriones unguiculatus [4]
  inhibition in vivo at 1 mg/kg: 91%
Substance-P receptor
  Ki: 0.26 nM
Meriones unguiculatus [6]
  inhibition in vivo at 0.3 mg/kg: 29%

## CNC(=O)[C@@H]1CC[C@@](CO[C@H](C)c2cc(C(F)(F)F)cc(C(F)(F)F)c2)(c2ccccc2)NC1
[7]
  AUC(0-t) at 6 h: 166 ng·h/mL
Meriones unguiculatus [4]
  inhibition in vivo at 1 mg/kg: 80%
Substance-P receptor
  Ki: 0.56 nM

## C[C@@H](OC[C@@]1(c2ccccc2)CC[C@H](N2CCNC2=O)CN1)c1cc(C(F)(F)F)cc(C(F)(F)F)c1
Meriones unguiculatus [4]
  inhibition in vivo at 1 mg/kg: 86%
Substance-P receptor
  Ki: 0.59 nM
Meriones unguiculatus [6]
  inhibition in vivo at 0.3 mg/kg: 71%

## C[C@@H](OC[C@@]1(c2ccccc2)CC[C@H](N2CCCC2=O)CN1)c1cc(C(F)(F)F)cc(C(F)(F)F)c1
[1]
  AUC(0-t) at 6 h: 13800 ng·h/mL
Meriones unguiculatus [4]
  inhibition in vivo at 1 mg/kg: 61%
Substance-P receptor
  Ki: 0.26 nM

## CCNC(=O)[C@H]1CC[C@@](CO[C@H](C)c2cc(C(F)(F)F)cc(C(F)(F)F)c2)(c2ccccc2)NC1
[7]
  AUC(0-t) at 6 h: 3680 ng·h/mL
Meriones unguiculatus [4]
  inhibition in vivo at 1 mg/kg: 92%
Substance-P receptor
  Ki: 0.37 nM
Meriones unguiculatus [6]
  inhibition in vivo at 0.3 mg/kg: 28%

## C[C@@H](OC[C@@]1(c2ccccc2)CC[C@H](NC(N)=O)CN1)c1cc(C(F)(F)F)cc(C(F)(F)F)c1
[1]
  AUC(0-t) at 6 h: 6040 ng·h/mL
Meriones unguiculatus [4]
  inhibition in vivo at 1 mg/kg: 96%
Substance-P receptor
  Ki: 0.69 nM
Meriones unguiculatus [6]
  inhibition in vivo at 0.3 mg/kg: 6%

## CCNC(=O)[C@@H]1CC[C@@](CO[C@H](C)c2cc(C(F)(F)F)cc(C(F)(F)F)c2)(c2ccccc2)NC1
Meriones unguiculatus [4]
  inhibition in vivo at 1 mg/kg: 78%
Substance-P receptor
  Ki: 1.13 nM

## C[C@@H](OC[C@@]1(c2ccccc2)CC[C@H](C(N)=O)CN1)c1cc(C(F)(F)F)cc(C(F)(F)F)c1
[2]
  half-life: 204 min
[3]
  bioavailability: 68%
[8]
  AUC(0-t) at 6 h: 2600 ng·h/mL
Meriones unguiculatus [4]
  inhibition in vivo at 1 mg/kg: 92%
Substance-P receptor
  Ki: 0.22 nM
Meriones unguiculatus [6]
  inhibition in vivo at 0.3 mg/kg: 82%

## C[C@@H](OC[C@@]1(c2ccccc2)CC[C@H](NC2=NCCO2)CN1)c1cc(C(F)(F)F)cc(C(F)(F)F)c1
Meriones unguiculatus [4]
  inhibition in vivo at 1 mg/kg: 37%
Substance-P receptor
  Ki: 0.28 nM

## C[C@@H](OC[C@@]1(c2ccccc2)CC[C@H](C(=O)NC2CC2)CN1)c1cc(C(F)(F)F)cc(C(F)(F)F)c1
[7]
  AUC(0-t) at 6 h: 1940 ng·h/mL
Meriones unguiculatus [4]
  inhibition in vivo at 1 mg/kg: 45%
Substance-P receptor
  Ki: 0.34 nM

## CC(=O)N[C@@H]1CC[C@@](CO[C@H](C)c2cc(C(F)(F)F)cc(C(F)(F)F)c2)(c2ccccc2)NC1
[1]
  AUC(0-t) at 6 h: 795 ng·h/mL
Meriones unguiculatus [4]
  inhibition in vivo at 1 mg/kg: 76%
Substance-P receptor
  Ki: 0.35 nM
Meriones unguiculatus [6]
  inhibition in vivo at 0.3 mg/kg: 36%

## C[C@@H](OC[C@@]1(c2ccccc2)CC[C@@H](C(=O)NC2CC2)CN1)c1cc(C(F)(F)F)cc(C(F)(F)F)c1
Meriones unguiculatus [4]
  inhibition in vivo at 1 mg/kg: 69%
Substance-P receptor
  Ki: 0.4 nM

## C[C@@H](OC[C@@]1(c2ccccc2)CC[C@H](Nc2ncccn2)CN1)c1cc(C(F)(F)F)cc(C(F)(F)F)c1
Meriones unguiculatus [4]
  inhibition in vivo at 1 mg/kg: 5%
Substance-P receptor
  Ki: 0.33 nM
